In ChEMBL document CHEMBL1126878, “4,5-Dihydro-1-phenyl-1H-2,4-benzodiazepines: novel antiarrhythmic agents” (J Med Chem, 1993) one finds ED20, dP/dt20 and inhibition data, which are given here for 48 molecules.

For series [1], the system named is Cavia porcellus. Briefly: Effective dose in vivo for cardiac refractoriness (ERP) using paced guinea pig model. Format: functional. An outline of the steps:
(§1)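 Guinea pig paced in vivo model. Hemodynamics recorded in normal sinus rhythm; ERP measured during brief pacing at baseline and 10 min after dosing. Bolus of 1 mL/kg via left ventricular catheter for doses <10 mg/kg; higher doses infused over 1 min. Cumulative dosing every 15 min up to the maximally tolerated dose (dP/dt reduced >50%). ED20 (ERP +20 ms) and dP/dt20 (20% drop in LV pressure-rise rate) derived by linear regression of individual dose-response curves.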

Series [2] has as its system Cavia porcellus. Briefly: In vivo index of cardiac contractility using paced guinea pig model. The format is functional. An outline of the steps: as §1
The target in series [3] is Sodium channel protein type 5 subunit alpha (cardiac sodium channel) (Rattus norvegicus, UniProt P15389). Briefly: in vitro. The note with it: sodium channel from cardiac myocytes, probe [3H]batrachotoxin ([3H]BTX).

Where only a bound is given, the exact number is not on record here.

Sequence of Sodium channel protein type 5 subunit alpha (cardiac sodium channel) (P15389 whole entry): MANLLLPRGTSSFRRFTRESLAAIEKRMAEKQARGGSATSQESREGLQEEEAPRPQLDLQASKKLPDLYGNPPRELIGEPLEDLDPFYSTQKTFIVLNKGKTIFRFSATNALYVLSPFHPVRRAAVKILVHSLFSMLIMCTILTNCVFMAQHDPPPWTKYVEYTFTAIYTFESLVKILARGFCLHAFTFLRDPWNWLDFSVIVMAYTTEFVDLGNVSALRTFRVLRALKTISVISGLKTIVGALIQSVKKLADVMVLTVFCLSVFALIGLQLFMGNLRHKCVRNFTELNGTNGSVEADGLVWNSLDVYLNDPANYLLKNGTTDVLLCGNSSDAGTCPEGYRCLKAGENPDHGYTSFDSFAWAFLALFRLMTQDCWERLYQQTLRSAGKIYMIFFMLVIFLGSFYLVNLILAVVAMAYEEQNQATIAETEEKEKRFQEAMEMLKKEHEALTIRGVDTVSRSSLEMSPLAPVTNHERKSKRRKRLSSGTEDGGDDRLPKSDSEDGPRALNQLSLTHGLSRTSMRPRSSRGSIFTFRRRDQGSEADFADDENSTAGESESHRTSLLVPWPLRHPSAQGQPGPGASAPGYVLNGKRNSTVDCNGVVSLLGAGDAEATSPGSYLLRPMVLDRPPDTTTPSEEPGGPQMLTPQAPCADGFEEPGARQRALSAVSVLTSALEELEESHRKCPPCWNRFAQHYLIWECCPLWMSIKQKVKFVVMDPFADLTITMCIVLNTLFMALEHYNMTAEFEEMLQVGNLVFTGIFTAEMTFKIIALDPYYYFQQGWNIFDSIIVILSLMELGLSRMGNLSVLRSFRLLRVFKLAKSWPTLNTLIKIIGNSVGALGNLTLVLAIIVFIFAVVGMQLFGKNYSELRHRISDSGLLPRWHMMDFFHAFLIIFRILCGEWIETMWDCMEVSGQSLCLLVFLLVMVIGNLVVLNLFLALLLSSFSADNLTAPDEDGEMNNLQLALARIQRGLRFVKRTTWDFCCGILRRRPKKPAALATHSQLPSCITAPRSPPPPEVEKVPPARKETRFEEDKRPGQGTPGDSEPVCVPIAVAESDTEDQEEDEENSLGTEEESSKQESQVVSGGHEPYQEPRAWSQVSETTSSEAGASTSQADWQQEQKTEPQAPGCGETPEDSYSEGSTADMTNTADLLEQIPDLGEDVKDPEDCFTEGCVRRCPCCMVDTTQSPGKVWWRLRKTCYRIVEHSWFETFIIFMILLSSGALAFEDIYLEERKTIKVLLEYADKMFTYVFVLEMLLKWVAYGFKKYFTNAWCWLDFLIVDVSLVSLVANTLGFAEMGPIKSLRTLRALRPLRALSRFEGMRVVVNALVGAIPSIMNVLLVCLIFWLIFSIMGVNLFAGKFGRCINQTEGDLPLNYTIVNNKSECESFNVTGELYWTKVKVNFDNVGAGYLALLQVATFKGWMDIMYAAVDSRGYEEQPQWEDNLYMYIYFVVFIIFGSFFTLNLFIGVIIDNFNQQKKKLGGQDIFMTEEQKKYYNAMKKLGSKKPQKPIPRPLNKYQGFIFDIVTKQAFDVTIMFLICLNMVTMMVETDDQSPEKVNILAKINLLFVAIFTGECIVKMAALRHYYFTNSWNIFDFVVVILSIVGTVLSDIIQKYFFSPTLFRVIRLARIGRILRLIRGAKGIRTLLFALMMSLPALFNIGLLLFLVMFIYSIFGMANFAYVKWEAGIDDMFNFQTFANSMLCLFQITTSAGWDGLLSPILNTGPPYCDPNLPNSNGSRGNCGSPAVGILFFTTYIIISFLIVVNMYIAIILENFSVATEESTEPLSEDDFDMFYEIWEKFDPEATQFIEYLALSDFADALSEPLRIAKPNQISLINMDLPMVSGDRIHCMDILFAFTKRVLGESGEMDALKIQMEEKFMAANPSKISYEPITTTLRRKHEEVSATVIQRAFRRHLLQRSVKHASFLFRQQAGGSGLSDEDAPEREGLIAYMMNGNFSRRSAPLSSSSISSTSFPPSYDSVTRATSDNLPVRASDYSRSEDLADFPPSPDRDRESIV

Broadly, the inhibition is the share of the control response that was lost under treatment. A high value points to a response far below the control. In series [1], `CCC1=NC(c2ccccc2)c2ccccc2C(c2ccccc2)N1C` (stereo unspecified) came in with an ED20 of more than 20 mg/kg. Also, the dP/dt20 in series [2] amounted to 0.01 mg/kg. Also, the inhibition at 10 µM in series [3] worked out at 97%.
The corresponding values for `CC(C)C1=NC(C)(c2ccccc2)c2ccccc2CN1C` (stereo unspecified) are 0.8 mg/kg, 0.7 mg/kg and 50%.
The corresponding values for `CCC1=NC(c2ccccc2)c2ccc3ccccc3c2CN1C` (stereo unspecified) are 0.3 mg/kg, 0.06 mg/kg and 98%.
In the same order, the values of `CN1C=NC(c2ccccc2)c2ccccc2C1` (stereo unspecified) are 1.4 mg/kg, 0.9 mg/kg and 68%.
For `CCC1=NC(Cc2ccccc2)c2ccccc2CN1C` (stereo unspecified), in series [1], the ED20 amounted to 0.2 mg/kg. The molecule also returned a dP/dt20 in series [2] of 0.2 mg/kg. At 10 µM the inhibition in series [3] was 84%.
As for `CN1Cc2ccccc2C(c2ccc(Cl)cc2)N=C1CCc1ccccc1` (stereo unspecified), in series [1], the ED20 turned out to be 0.2 mg/kg. The dP/dt20 in series [2] was 0.2 mg/kg. Moreover, the inhibition at 10 µM in series [3] worked out at 96%.
The molecule `CC1=NC(c2ccccc2)c2ccccc2CN1C` (stereo unspecified) gave an ED20 in series [1] of 1.2 mg/kg. For the same molecule, the dP/dt20 in series [2] stood at 0.9 mg/kg. The inhibition at 10 µM in series [3] came to 52%.
Molecule `CN(C)CC1=NC(C)(c2ccccc2)c2ccccc2CN1C` (stereo unspecified) displayed an ED20 in series [1] of 0.8 mg/kg. In series [2], the dP/dt20 came to 0.02 mg/kg. Testing at 10 µM in series [3] gave an inhibition of 57%.
In the same order, the values of `CCOC(=O)CC1=NC(C)(c2ccccc2)c2ccccc2CN1C` (stereo unspecified) are 0.3 mg/kg, 0.007 mg/kg and 79%.
In the same order, the values of `CCN(CC)CC1=NC(C)(c2ccccc2)c2ccccc2CN1C.Cl` (stereo unspecified) are more than 20 mg/kg, 0.01 mg/kg and 90%.
On to `CCCCC1=NC(c2ccccc2)c2ccccc2CN1C.Cl` (stereo unspecified), for which the ED20 in series [1] came out at 0.1 mg/kg. Besides, the dP/dt20 in series [2] stood at 0.1 mg/kg. In series [3], this molecule registered an inhibition at 10 µM of 83%.
As for `CN1Cc2ccccc2C(c2ccccc2)N=C1CCCc1ccccc1.Cl` (stereo unspecified), the ED20 in series [1] was found to be 0.2 mg/kg. Moreover, the dP/dt20 in series [2] is 0.12 mg/kg. Also, in series [3], the inhibition at 10 µM stood at 100%.
In the same order, the values of `CCC1=NCc2ccccc2C(c2ccccc2)N1Cc1ccccc1.Cl` (stereo unspecified) are more than 3 mg/kg, 0.3 mg/kg and 97%.
The corresponding values for `COc1ccc(CCC2=NC(c3ccccc3)c3ccccc3CN2C)cc1.Cl` (stereo unspecified) are 0.1 mg/kg, 0.66 mg/kg and 91%.
The molecule `COc1ccc(C2N=C(CCc3ccccc3)N(C)Cc3ccccc32)cc1.Cl` (stereo unspecified) gave an ED20 in series [1] of 0.1 mg/kg. Further, the dP/dt20 in series [2] is 0.1 mg/kg. This molecule also returned an inhibition at 10 µM in series [3] of 95%.
Consider `COc1ccc(OCC2=NC(c3ccccc3)c3ccccc3CN2C)cc1.Cl` (stereo unspecified), for which the ED20 in series [1] turned out to be 0.1 mg/kg. Moreover, the dP/dt20 in series [2] turned out to be 0.48 mg/kg. Also, the inhibition at 10 µM in series [3] worked out at 98%.
For `CN1Cc2ccccc2C(c2ccccc2)N=C1COc1ccccc1.Cl` (stereo unspecified), the ED20 in series [1] was 0.3 mg/kg. Moreover, 10 µM produced 98% inhibition in series [3].
`CN1Cc2ccccc2C(c2ccccc2)N=C1N1CCOCC1.Cl` (stereo unspecified) returned an ED20 in series [1] of 0.6 mg/kg. The same molecule gave a dP/dt20 in series [2] of 0.4 mg/kg. Besides, 10 µM produced 49% inhibition in series [3].
In the case of `CCCCCC1=NC(c2ccccc2)c2ccccc2CN1C.Cl` (stereo unspecified), the ED20 in series [1] was 0.1 mg/kg. The molecule also displayed a dP/dt20 in series [2] of 0.08 mg/kg. For the same molecule, the inhibition at 10 µM in series [3] turned out to be 95%.
As to `CCCC1=NC(c2ccccc2)c2ccccc2CN1C.Cl` (stereo unspecified), the ED20 in series [1] amounted to 0.4 mg/kg. In series [2], this molecule came in with a dP/dt20 of 0.8 mg/kg. Testing at 10 µM in series [3] gave an inhibition of 72%.
In the same order, the values of `CN1Cc2ccccc2C(c2ccccc2)N=C1N.Cl` (stereo unspecified) are 1.7 mg/kg, 1 mg/kg and 91%.
In the same order, the values of `CCCCCCCCC1=NC(c2ccccc2)c2ccccc2CN1C.Cl` (stereo unspecified) are 0.2 mg/kg, 0.1 mg/kg and 81%.
Take `CN1Cc2ccccc2C(c2ccccc2)N=C1Cc1ccccc1.Cl` (stereo unspecified): the ED20 in series [1] worked out at 0.3 mg/kg. For the same molecule, the dP/dt20 in series [2] came to 0.15 mg/kg. Besides, the inhibition at 10 µM in series [3] stood at 95%.
Regarding `CCC1=NC(c2ccccc2)c2ccccc2CN1Cc1ccccc1.Cl` (stereo unspecified), in series [1], the ED20 amounted to 1 mg/kg. In series [2], this molecule returned a dP/dt20 of 0.2 mg/kg. The molecule also registered an inhibition at 10 µM in series [3] of 98%.
In the same order, the values of `CCC1=NC(c2ccccc2)c2ccccc2CN1C(C)C.Cl` (stereo unspecified) are 0.2 mg/kg, 0.15 mg/kg and 87%.
As to `CCC1=NC(c2ccccc2)c2ccccc2CN1.Cl` (stereo unspecified), in series [1], the ED20 stood at 1.1 mg/kg. Further, in series [2], the dP/dt20 was 0.2 mg/kg. In addition, 10 µM produced 84% inhibition in series [3].
The corresponding values for `CN1Cc2ccccc2C(c2ccccc2)N=C1CCC1CCCCC1.Cl` (stereo unspecified) are 0.1 mg/kg, 0.66 mg/kg and 98%.
In the same order, the values of `CC1=NC(C)(c2ccccc2)c2ccccc2CN1C.O=C(O)/C=C/C(=O)O` (stereo unspecified) are 0.8 mg/kg, 0.9 mg/kg and 71%.
On to `CN1Cc2ccccc2C(Cc2ccccc2)N=C1CCc1ccccc1.O=C(O)/C=C/C(=O)O` (stereo unspecified), for which the ED20 in series [1] was determined as 0.2 mg/kg. This molecule also gave a dP/dt20 in series [2] of 0.04 mg/kg. The inhibition at 10 µM in series [3] worked out at 97%.
Take `CN1Cc2ccccc2C(c2ccccc2)N=C1CN1CCCCC1.O=C(O)/C=C/C(=O)O` (stereo unspecified): the ED20 in series [1] stood at 0.4 mg/kg. Besides, the dP/dt20 in series [2] is 0.002 mg/kg. Moreover, 10 µM produced 94% inhibition in series [3].
As for `CN1CCN(CC2=NC(c3ccccc3)c3ccccc3CN2C)CC1.O=C(O)/C=C/C(=O)O` (stereo unspecified), the ED20 in series [1] came to 0.4 mg/kg. The dP/dt20 in series [2] came to 0.1 mg/kg. In series [3], the inhibition at 10 µM amounted to 38%.
For the molecule `CN1Cc2ccccc2C(c2ccccc2)N=C1CN1CCOCC1.O=C(O)/C=C/C(=O)O` (stereo unspecified), the ED20 in series [1] turned out to be 0.25 mg/kg. For the same molecule, in series [2], the dP/dt20 worked out at 0.11 mg/kg. This molecule had an inhibition at 10 µM in series [3] of 57%.
The corresponding values for `CCC1=NC(C(C)=O)(c2ccccc2)c2ccccc2CN1C.O=C(O)/C=C/C(=O)O` (stereo unspecified) are 0.9 mg/kg, 0.45 mg/kg and 28%.
`CN(C)CC1=NC(c2ccccc2)c2ccccc2CN1C.O=C(O)/C=C/C(=O)O` (stereo unspecified) showed an ED20 in series [1] of 0.6 mg/kg. In series [3], this molecule showed an inhibition at 10 µM of 44%.
`CCN(CC)CCNC1=NC(c2ccccc2)c2ccccc2CN1C.O=C(O)/C=C/C(=O)O` (stereo unspecified): the ED20 in series [1] was determined as 0.7 mg/kg. Moreover, the dP/dt20 in series [2] came out at 0.9 mg/kg. The same molecule gave an inhibition at 10 µM in series [3] of 98%.
In the same order, the values of `CN1Cc2ccccc2C(C)(c2ccccc2)N=C1CCc1ccccc1` (stereo unspecified) are 0.34 mg/kg, 0.9 mg/kg and 97%.
The corresponding values for `CN1Cc2ccccc2C(c2ccccc2)N=C1COc1ccc(Cl)cc1` (stereo unspecified) are 0.2 mg/kg, 0.17 mg/kg and 100%.
In turn, `CN1Cc2ccccc2C(c2ccccc2)N=C1N1CCCC1` (stereo unspecified) showed an ED20 in series [1] of 0.2 mg/kg. For the same molecule, at 10 µM the inhibition in series [3] was 100%.
Regarding `CN1Cc2ccccc2C(C)(c2ccccc2)N=C1CN1CCOCC1` (stereo unspecified), the ED20 in series [1] turned out to be 2.4 mg/kg. The same molecule registered a dP/dt20 in series [2] of 0.1 mg/kg. In series [3], this molecule displayed an inhibition at 10 µM of 51%.
Regarding `CCC1=NC(COC)(c2ccccc2)c2ccccc2CN1C` (stereo unspecified), in series [1], the ED20 is 2.5 mg/kg. This molecule returned a dP/dt20 in series [2] of 0.1 mg/kg. The same molecule registered an inhibition at 10 µM in series [3] of 45%.
In series [1], `CCC1=NC(c2cccc3ccccc23)c2ccccc2CN1C` (stereo unspecified) displayed an ED20 of 0.6 mg/kg. The same molecule returned a dP/dt20 in series [2] of 0.2 mg/kg. Besides, at 10 µM the inhibition in series [3] was 94%.
The corresponding values for `CCC1=NC(CC)(c2ccccc2)c2ccccc2CN1C` (stereo unspecified) are 0.2 mg/kg, 0.1 mg/kg and 78%.
`CN1Cc2ccccc2C(C)(c2ccccc2)N=C1CCl` (stereo unspecified) returned an ED20 in series [1] of 0.4 mg/kg. The dP/dt20 in series [2] is 0.002 mg/kg. Besides, 10 µM produced 82% inhibition in series [3].
`CN1Cc2ccccc2C(c2ccccc2)N=C1c1ccccc1` (stereo unspecified) registered an ED20 in series [1] of 0.3 mg/kg. In addition, the dP/dt20 in series [2] came out at 1.1 mg/kg. This molecule also had an inhibition at 10 µM in series [3] of 85%.
In the same order, the values of `COc1ccc(C(=O)Nc2ccccc2CCC2CCCCN2C)cc1` (stereo unspecified) [ENCAINIDE] are 0.7 mg/kg, 0.003 mg/kg and 55%.
The corresponding values for `CCN(CC)CC(=O)Nc1c(C)cccc1C` [LIDOCAINE] are 8 mg/kg, 4.3 mg/kg and 10%.
In the same order, the values of `CCN(CC)CCNC(=O)c1ccc(NS(C)(=O)=O)cc1` [SEMATILIDE] are 1.9 mg/kg, 18.7 mg/kg and 0%.
On to `CC(C)NCC(O)c1ccc(NS(C)(=O)=O)cc1` (stereo unspecified) [SOTALOL], for which the ED20 in series [1] is 1.3 mg/kg. This molecule registered a dP/dt20 in series [2] of 1.9 mg/kg. In series [3], this molecule came in with an inhibition at 10 µM of 0%.
